Shown are actives, neighbours in structure and some others; about 2.1% of the full set was active somewhere.
CRFBP-R2 block: antagonists of CRF-BP/CRF-R2 complex, primary screen, cell-based, HEK293, calcium dye fluorescence, uHTS; CRF-induced calcium fluorescence; inhibition, % at 11.8 µM; 350,000 tested, 0.59% active;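 active means inhibition of the ligand-induced calcium signal above about 50% at the single tested concentration, limit read from the data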
VIM-2 inh: VIM-2 metallo-beta-lactamase inhibitors, primary screen, biochemical, epi-absorbance readout, Pseudomonas aeruginosa enzyme; purified VIM-2, nitrocefin hydrolysis, epi-absorbance fluorescence; inhibition, % at 5.6 µM; 290,000 tested, 0.89% active; AID 1527, 2009;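 active means inhibition above the mean of all tested compounds plus 3 SD, cutoff set per screening run, cut at about 7.5% in these data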;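 further: red hydrolysis product quenches plate fluorescence so inhibitors raise well fluorescence; 0% = enzyme with DMSO and 100% = DMSO without enzyme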
IMP-1 inhibitor: IMP-1 metallo-beta-lactamase inhibitors, primary screen, biochemical, epi-absorbance readout, Pseudomonas aeruginosa enzyme; metallo-beta-lactamase IMP-1 (Pseudomonas aeruginosa); inhibition, % at 5.6 µM; 290,000 tested, 0.45% active; purified IMP-1, nitrocefin hydrolysis, epi-absorbance fluorescence;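 active means inhibition above the mean plus 3 SD of all compounds in the same screening run, cut at about 4.5% in these data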;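 further: 0% = IMP-1 with DMSO and 100% = DMSO wells lacking enzyme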
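System: purified recombinant IMP-1 beta-lactamase. Medium: Zinc- and detergent-supplemented HEPES buffer, pH 7.1. Compound: one 5.6 µM dose […]. Schedule: 15 min preincubation plus 25 min reaction at 25 °C. Technique: Epi-absorbance fluorescence, 480 nm excitation, 530 nm emission.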
CRFBP-R2 agonist: agonists of CRF-BP/CRF-R2 complex, primary screen, cell-based, HEK293, calcium dye fluorescence, uHTS; CRF-binding protein / CRF receptor 2 complex (human); calcium dye fluorescence (FLIPR); percent of saturating CRF peptide response; activation, % at 13.2 µM; 350,000 tested, 0.46% active;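 active means activation of at least 50%, plus an integration ratio under a set limit after plate pattern correction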;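 further: plate controls were neutral control wells without compound for no effect and CRF at EC100 for full effect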
TRPML3 ag: human TRPML3 channel agonists, primary screen, cell-based, HEK293 TRPML3-YFP, Fluo-8 calcium fluorescence, 3 µM. Mucolipin-3 (Homo sapiens), Q8TDD5. 100% = the carbachol control signal. activation, % at 3 µM. 220,000 tested, 0.29% active. AID 1448, 2008;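 active means activation above its plate's cutoff, the mean activation of the plate's test wells plus 3 SD, cut at about 12% in these data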;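 further: 0% = DMSO only wells and 100% = carbachol wells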
Target sequence (Q8TDD5 whole entry, looked up): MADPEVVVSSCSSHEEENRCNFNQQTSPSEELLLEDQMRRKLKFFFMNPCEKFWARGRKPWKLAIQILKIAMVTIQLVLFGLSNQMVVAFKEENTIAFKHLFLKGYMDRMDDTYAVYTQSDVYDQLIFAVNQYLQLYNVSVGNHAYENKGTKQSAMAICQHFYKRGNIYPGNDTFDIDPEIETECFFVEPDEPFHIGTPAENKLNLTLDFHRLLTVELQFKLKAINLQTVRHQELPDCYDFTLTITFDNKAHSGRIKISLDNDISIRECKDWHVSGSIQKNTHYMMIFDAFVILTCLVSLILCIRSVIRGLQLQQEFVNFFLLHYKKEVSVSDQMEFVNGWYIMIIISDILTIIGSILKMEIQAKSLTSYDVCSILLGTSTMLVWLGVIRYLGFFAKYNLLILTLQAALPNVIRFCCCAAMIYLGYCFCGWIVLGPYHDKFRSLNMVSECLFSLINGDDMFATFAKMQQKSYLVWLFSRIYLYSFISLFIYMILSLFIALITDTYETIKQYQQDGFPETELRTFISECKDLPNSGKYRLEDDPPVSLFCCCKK
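system = HEK293 cells stably carrying human TRPML3-YFP | doses = one concentration, 3 µM nominal, 0.3% DMSO | timing = dye loading 1 h 37 °C then 30 min ambient, 125 s read | detection = Fluo-8 calcium dye fluorescence, ex 470-495, em 515-575 nm | benchmarks = high control carbachol 87 µM, low control DMSO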
TRPN1 ag: zebrafish TRPN1 channel agonists, primary screen, cell-based, HEK293, calcium fluorescence; transient receptor potential cation channel N1 (TRPN1/NompC), Danio rerio; 220,000 tested, 0.18% active; HEK293 zebrafish TRPN1-YFP, Fluo-8 calcium fluorescence; 100% = response to 87 µM carbachol; activation, % at 3 µM;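 active means activation above its plate's cutoff, the mean activation of test wells on that plate plus 3 SD, cut at about 19% in these data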;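 further: 0% = DMSO alone and 100% = 87 µM carbachol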
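System: zebrafish TRPN1-YFP in HEK293 cells / Dosing: 3 µM single point / Timing: dye loading 1 h at 37 °C, then 30 min room temperature / Signal: Fluo-8 calcium fluorescence, excitation 470-495 nm, emission 515-575 nm / Read-out basis: percent activation from peak over basal fluorescence ratio, control-normalized / Control set: high carbachol 87 µM, low DMSO alone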
* hit, by the source's call; nt = no result shown; ! = not active in a repeat.

SMILES	CRFBP-R2 block	VIM-2 inh	IMP-1 inhibitor	CRFBP-R2 agonist	TRPML3 ag	TRPN1 ag
Cc1cccc(C(=O)Nc2ccc3c(c2)CC2(C(=O)N(C)C(=O)N(C)C2=O)C2CCCN32)c1 (configuration not stated)	-5	-3	-4	8	nt	nt
Cc1ccc(-c2cc(-c3ccc(C)cc3)[n+](-c3ccccc3)c(-c3ccc(C)cc3)c2)cc1	-21	nt	nt	60*	nt	nt
O=c1[nH]c(=O)n(-c2ccc(F)cc2)c(O)c1/C=C1\C=Nc2ccccc21	-47	2	2	102*	nt	nt
Cc1ccc(OC(=O)N(C)C[C@@H]2OCc3cnnn3CCCC(=O)N([C@@H](C)CO)C[C@@H]2C)cc1	60*	nt	nt	2	nt	nt
O=C(c1cc(Cl)cc(Cl)c1)N1Cc2ccccc2-n2nncc2C1	5	nt	nt	-2	nt	nt
CCN1C(=O)NC(=O)/C(=C\c2cn(CC(=O)N3CCCCC3)c3ccccc23)C1=O	1	11*	-2	3	nt	nt
CCOP(=O)(Nc1ccc2c(c1)C(=NNC(N)=S)c1ccccc1-2)OCC	-12	nt	nt	-5	nt	nt
Nc1ccc2nonc2c1[N+](=O)[O-]	-31	3	3	70*	5	5
Cn1c(O)c(C=Nc2ccc(Br)cc2)c(=O)n(C)c1=O	-14	-1	-3	-2	nt	nt
CC1CC(C)OP(=O)(OCCC#N)O1 (configuration not stated)	11	nt	nt	-1	nt	nt
CCOC(=O)c1c(/N=C/C2C(=O)NC(=S)NC2=O)sc(C)c1C	nt	-8	-3	nt	0	1
C=C1C(O)[C@@H]2O[C@]3(CC[C@H](/C=C/C(C)[C@@H]4CC(C)=CC5(O[C@H](C[C@@](C)(O)C(=O)O)CCC5O)O4)O3)CC[C@H]2O[C@@H]1C(O)CC(C)[C@H]1OC2(CCCCO2)CCC1C (some centres not stated)	8	nt	nt	-1	nt	nt
CC(C)C1C(C#N)=C(N)Oc2c1c(=O)oc1ccccc21 (configuration not stated)	-3	nt	nt	0	nt	nt
CCCCCCCCCCCCCCCC[N+](C)(C)C	66*	nt	nt	4	nt	nt
CC(C)CNP(=S)(c1ccccc1)C(C)(C)C (configuration not stated)	66*	-3	-2	-1	6	-2
O=C1NC(=S)NC(=O)C1=Cc1ccc(Br)s1	-8	3	7.1*	0	nt	nt
CCC(C)c1ccc(N2C(=O)NC(=O)/C(=C/c3cccn3CCOc3ccc(C)cc3)C2=O)cc1 (configuration not stated)	-91	-3	-3	60*	0	0
Cc1cc2c(C(F)(F)F)cc(=O)oc2c2c1NCCC2	-214	-4	-5	178*	2	2
Oc1cc(Cl)c(Cl)c(Cl)c1	55*	nt	nt	20	nt	nt
c1ccc(C2(NC3=NCCO3)CCCCC2)cc1	8	nt	nt	32	nt	nt
CC(=O)O[C@H]1CCC2C3CC[C@H]4[C@@H](O)[C@H](O)CC[C@]4(C)C3CC[C@@]21C (some centres not stated)	-7	nt	nt	4	nt	nt
CN1C(=O)CN=C(c2ccccc2Cl)c2cc(Br)ccc21	-5	-2	11*	0	nt	nt
COc1ccccc1C(=O)Nc1ccc2c(c1)CC1(C(=O)N(C)C(=O)N(C)C1=O)C1CCCN21 (configuration not stated)	-106	-1	-1	182*	nt	nt
Oc1ccc(/C=N/NP(=S)(c2ccccc2)c2ccccc2)cc1	52*	-6	-1	-1	0	0
Cc1cc2c(C(C)C)c(O)c(O)c(C=O)c2c(O)c1-c1c(C)cc2c(C(C)C)c(O)c(O)c(C=O)c2c1O	nt	10*	14*!	nt	0	-1
SMILES	CRFBP-R2 block	VIM-2 inh	IMP-1 inhibitor	CRFBP-R2 agonist	TRPML3 ag	TRPN1 ag
CCN1C(=O)C(=C2C=C(C)OC(C)=C2)C(=O)N(CC)C1=S	-1	-2	-1	-2	1	1
Cc1cc(OCC(=O)NCc2ccc(S(N)(=O)=O)cc2)c2c3c(c(=O)oc2c1)CCC3	27	9.4*	-3	-2	nt	nt
CCOC(=O)c1c(/N=C/C2C(=O)NC(=S)NC2=O)sc2c1CCC2	-102	2	1	98*	2	4
CC1CN1P(=S)(c1ccccc1)N1CC1C (configuration not stated)	13	nt	nt	-4	nt	nt
Cc1ccccc1N1C(=O)NC(=O)/C(=C\c2cc(Br)c(N3CCOCC3)o2)C1=O	-112	0	2	113*	2	2
Cn1c(O)c(/C=C/C=Nc2ccccc2)c(=O)n(C)c1=S	-106	5	6.1*	55*	6	5
CCOC(=O)CNC(=O)N1Cc2ccccc2-n2nncc2C1	-2	nt	nt	0	nt	nt
CCOC(=O)C1=CC(=C2C(=O)N(CC)C(=S)N(CC)C2=O)c2ccccc2O1	-35	-2	6.2*	-1	0	0
NCCc1c[nH]c2ccc(F)cc12	nt	0	-2	nt	1	3
COC(=O)C1=C(c2ccc(C(C)=O)cc2)C[C@@H]2CC[C@H]1N2C(=O)N1CCC(O)CC1	5	nt	nt	-1	nt	nt
CC(C)(C)c1cc(C=C(C#N)C#N)cc(C(C)(C)C)c1O	35	nt	nt	53*	nt	nt
CCCCCC[N+](=O)[O-]	12	nt	nt	-2	nt	nt
C=C(C)CC1(CC)C(=O)NC(=S)NC1=O	5	nt	nt	-3	nt	nt
C=CCn1c(O)c(/C(C)=N/NC(=S)Nc2ccccc2)c(=O)[nH]c1=O	9	4	0	1	0	1
C=CCOC(=O)COc1cc(C)cc2oc(=O)c3c(c12)CCC3	5	5	-2	3	-1	-3
Cc1cc(C(=O)OC(C)C(=O)Nc2ccccc2)c(C)n1C1CC1 (configuration not stated)	-20	nt	nt	-1	nt	nt
C=CCn1c(O)c(/C(CC)=N/NC(=S)Nc2ccccc2)c(=O)[nH]c1=O	-7	8.9*	-2	0	0	0
Cc1cccc(-n2c(O)c(/C=C/C=Nc3ccccc3)c(=O)[nH]c2=O)c1	-52	1	3	56*	7	7
Cn1cc(C(=O)c2ccccc2)c2ccccc21	53*	-3	-2	-11	-1	-3
CN1C(=O)C(=Cc2sc(=O)n(-c3ccccc3)c2N2CCCCC2)C(=O)N(C)C1=O	-37	1	1	31	9	29*
O=c1[nH]c(O)c(N=Nc2cc(C(F)(F)F)ccc2Cl)c(=O)[nH]1	-24	11*	0	0	-1	-4

Screening data as filed in PubChem BioAssay.
